The record followed here is ChEMBL document CHEMBL1141950, “Rapamycin analogs with reduced systemic exposure” (Bioorg Med Chem Lett, 2005).

The structures appear in SMILES notation.

For data set [1], the species on record is Rattus norvegicus. Nature of the data set: Efficacy in T-cell mediated inflammatory response by delayed type hypersensitivity model in Sprague-Dawley rat. Type of data set: functional.
Data set [2] is described as follows: Tmax in male Sprague-Dawley rat administered with 2.5 mg/kg, po. The data set is classed as ADME, organism-based. Also noted: dose 2.5 mg/kg, route oral. The following applies: in vivo.
The species entered for data set [3] is Rattus norvegicus. Nature of the data set: Efficacy in CD4+ T-cell mediated experimental autoimmune encephalomyelitis model in Lewis rat. The data set is classed as functional. An outline of the steps:
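Rat EAE induced by subcutaneous injection of homogenized isologous spinal cord in modified complete Freund's adjuvant; value reported with range and n.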

The species named for data set [4] is Rattus norvegicus. Put plainly: Efficacy in T-cell mediated adjuvant arthritis model in Lewis rat. The data set is classed as functional.
The nature of data set [5]: Half life in male Sprague-Dawley rat administered with 2.5 mg/kg, po. The data set is classed as ADME, organism-based. On the set-up: dose 2.5 mg/kg, route oral. The following applies: in vivo.
A short description of data set [6]: Oral bioavailability in male Sprague-Dawley rat administered with 2.5 mg/kg, po. Type of data set: ADME, organism-based. Conditions: in vivo.
A short description of data set [7]: Half life in human in a multiple dose escalation study. Type of data set: ADME, organism-based. Conditions: in vivo.
Data set [8] can be described thus: AUC in male Sprague-Dawley rat administered with 2.5 mg/kg, po. The data set is classed as ADME, organism-based. Also noted: dose 2.5 mg/kg, route oral. The following applies: plasma.
Data set [9] is described as follows: Cmax in male Sprague-Dawley rat administered with 2.5 mg/kg, po. The data set is classed as ADME, organism-based. On the set-up: dose 2.5 mg/kg, route oral. Conditions: in vivo.
Data set [10] relates to T-cell. Put plainly: T-cell antiproliferative activity in human mixed lymphocyte reaction. The data set is classed as functional, cell-based. Summed up: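 Human mixed lymphocyte reaction carried out in serum-containing medium; IC50 given as mean ± SEM for n determinations.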
Data set [11] relates to T-cell. Put plainly: Antiproliferative activity in Lewis rat lymph node cells in rat mixed lymphocyte reaction. The data set is classed as functional, cell-based. Summed up:
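Rat mixed lymphocyte reaction run serum free: Lewis rat lymph node cells (responders) stimulated by Brown–Norway splenocytes; IC50 reported as mean ± SEM of n determinations.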

Consider `CO[C@H]1C[C@@H]2CC[C@@H](C)[C@@](O)(O2)C(=O)C(=O)N2CCCC[C@H]2C(=O)O[C@H]([C@H](C)C[C@@H]2CC[C@@H](O)[C@H](OC)C2)CC(=O)[C@H](C)/C=C(\C)[C@@H](O)[C@@H](OC)C(=O)[C@H](C)C[C@H](C)/C=C/C=C/C=C/1C` [SIROLIMUS], for which the ED50 worked out at 0.5 mg/kg in the data set filed under Rattus norvegicus [1], 0.3 mg/kg in the data set listed under Rattus norvegicus [3] and 0.2 mg/kg in the data set filed under Rattus norvegicus [4]. For the same molecule, the Tmax in data set [2] turned out to be 0.5 h. Also, the results for the half-life in data set [5] and in [7] were 33.4 h and 63 h, respectively. This molecule showed a bioavailability in [6] of 43.2%. In data set [8], this molecule displayed an AUC of 559 ng·h/mL. Besides, the Cmax in data set [9] came to 50.8 ng/mL. Further, the IC50 in the data set with T-cell [10] was determined as 0.0016 µM; in the data set with T-cell [11], 2.6 µM.
Regarding `CO[C@H]1C[C@@H]2CC[C@@H](C)[C@@](O)(O2)C(=O)C(=O)N2CCCC[C@H]2C(=O)OC([C@H](C)C[C@@H]2CC[C@@H](OC(=O)N(C)OC)[C@H](OC)C2)CC(=O)[C@H](C)/C=C(\C)[C@@H](O)[C@@H](OC)C(=O)[C@H](C)C[C@H](C)/C=C/C=C/C=C/1C` (stereo not given in full), the ED50 in the data set listed under Rattus norvegicus [1] was 0.4 mg/kg; in the data set listed under Rattus norvegicus [3], 0.5 mg/kg; in the data set listed under Rattus norvegicus [4] it was 0.3 mg/kg. Also, the Tmax in data set [2] is 0.4 h. The molecule also had a half-life in data set [5] of 8.7 h. The bioavailability in [6] came out at 6.2%. In data set [8], this molecule came in with an AUC of 132 ng·h/mL. The same molecule yielded a Cmax in [9] of 29.7 ng/mL. Further, the IC50 is 0.0059 µM in the data set on T-cell [10] and 2.5 µM in the data set on T-cell [11].
Regarding `CO[C@H]1C[C@@H]2CC[C@@H](C)[C@@](O)(O2)C(=O)C(=O)N2CCCC[C@H]2C(=O)O[C@H]([C@H](C)C[C@@H]2CC[C@H](n3ncnn3)[C@H](OC)C2)CC(=O)[C@H](C)/C=C(\C)[C@@H](O)[C@@H](OC)C(=O)[C@H](C)C[C@H](C)/C=C/C=C/C=C/1C`, in the data set listed under Rattus norvegicus [1], the ED50 is 2 mg/kg. Besides, the IC50 was 0.0033 µM in the data set with T-cell [10] and 1.5 µM in the data set on T-cell [11].
Turning to `CO[C@H]1C[C@@H]2CC[C@@H](C)[C@@](O)(O2)C(=O)C(=O)N2CCCC[C@H]2C(=O)O[C@H]([C@H](C)C[C@@H]2CC[C@H](n3cnnn3)[C@H](OC)C2)CC(=O)[C@H](C)/C=C(\C)[C@@H](O)[C@@H](OC)C(=O)[C@H](C)C[C@H](C)/C=C/C=C/C=C/1C` [ZOTAROLIMUS], the results for the ED50 in the data set filed under Rattus norvegicus [1], in the data set listed under Rattus norvegicus [3] and in the data set filed under Rattus norvegicus [4] were 1.7 mg/kg, 1.2 mg/kg and 0.7 mg/kg, respectively. Besides, the Tmax in [2] is 0.4 h. Besides, the half-life is 7.9 h in data set [5] and 25 h in [7]. The bioavailability in data set [6] was determined as 12.1%. This molecule came in with an AUC in [8] of 163 ng·h/mL. In data set [9], this molecule yielded a Cmax of 46.7 ng/mL. The IC50 in the data set on T-cell [10] turned out to be 0.002 µM; in the data set on T-cell [11], 1.4 µM.

As a reminder, the ED50 is the dose that gives a 50% effect, or the effect in half of the subjects. One may read the Tmax as the time from dosing to the highest level. Usually half-life stands for the time in which the quantity being followed falls by half. As a reminder, the bioavailability is the share of a dose that reaches the circulation, judged against a reference dose that is usually intravenous. The term AUC denotes concentration integrated over time. As usually defined, the Cmax is the maximum level reached in the sampled fluid or tissue. Usually IC50 stands for the concentration needed to halve the response being measured. The low end stands for greater potency, the high end for weaker potency.
